According to ChEMBL document CHEMBL2169868, “Flavone-based novel antidiabetic and antidyslipidemic agents” (J Med Chem, 2012):

Columns and labels:
[1] = system: Mus musculus; assay: Antidiabetic activity in diabetic C57BL/KsJ db/db mouse model assessed as reduction in postprandial glucose level in hyperglycemia at 3 mg/kg, po measured 2 hrs post dose; assay type: functional; design: scale not given: the % may be the effect or the level left
Summary of the method: (§1)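 db/db mice (C57BL/KsJ, 12−18 weeks, 40−50 g; selected by glucose 200−350 mg/dL) dosed orally daily for 10 consecutive days at 1, 3, 10, 25 or 50 mg/kg; postprandial blood glucose profile recorded on day 6 with food access interrupted; mean % change versus vehicle in 5 animals per group; Student t test.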

[2] = system: Mus musculus; assay: Antidiabetic activity in diabetic C57BL/KsJ db/db mouse model assessed as improvement in glucose tolerance in hyperglycemia at 3 mg/kg, po measured 2 hrs post dose; assay type: functional
[3] = system: Mus musculus; assay: Antidyslipidemic activity in diabetic C57BL/KsJ db/db mouse model assessed as reduction in plasma triglyceride level at 25 mg/kg, po qd for 10 days; assay type: functional; design: scale not given: the % may be the effect or the level left
Summary of the method: (§2)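 db/db mice (blood glucose 200−350, TG 170−250, cholesterol 170−250, HDL-C 32−40 mg/dL) dosed orally at 25 mg/kg daily for 10 days; retro-orbital blood taken on day 11 for plasma TG, cholesterol and HDL-C (and HDL-C/CHOL ratio); mean % change versus vehicle control, 5 mice per group; Student t test.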

[4] = system: Mus musculus; assay: Antidiabetic activity in diabetic C57BL/KsJ db/db mouse model assessed as reduction in postprandial glucose level in hyperglycemia at 1 mg/kg, po measured 2 hrs post dose; assay type: functional; design: scale not given: the % may be the effect or the level left; summary of the method: as §1
[5] = system: Mus musculus; assay: Antihyperglycemic activity in diabetic C57BL/KsJ db/db mouse model assessed as reduction in plasma insulin level in hyperglycemia at 25 mg/kg, po qd for 10 days; assay type: functional; design: scale not given: the % may be the effect or the level left
Summary of the method: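 db/db mice dosed orally every day for 10 days. On day 11, retro-orbital blood was drawn and plasma insulin measured. Mean % change versus vehicle-treated control, 5 mice per group; Student t test.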

[6] = system: Syrian golden hamster; assay: Antidyslipidemic activity in high fructose and high-fat diet fed dyslipidemic Syrian golden hamster model assessed as increase in HDL-cholesterol level at 30 mg/kg/day, po for 7 day, po; assay type: functional, Mesocricetus auratus
Summary of the method: (§3)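 Syrian golden hamsters fed high-fructose high-fat diet; oral dosing in 1% gum acacia at 10, 30, 100 mg/kg (or 25 mg/kg) for 7 days, sham control given vehicle; plasma TG, cholesterol, LDL-C, HDL-C, glycerol and NEFA (kits), lipoprotein lipase activity and body weight; % change versus HFD control, six hamsters per group.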

[7] = system: Syrian golden hamster; assay: Antidyslipidemic activity in high fructose and high-fat diet fed dyslipidemic Syrian golden hamster model assessed as reduction in LDL-cholesterol level at 100 mg/kg/day, po for 7 days; assay type: functional, Mesocricetus auratus; design: scale not given: the % may be the effect or the level left; summary of the method: as §3
[8] = system: Syrian golden hamster; assay: Antidyslipidemic activity in high fructose and high-fat diet fed dyslipidemic Syrian golden hamster model assessed as reduction in cholesterol level at 30 mg/kg/day, po for 7 day, po; assay type: functional, Mesocricetus auratus; design: scale not given: the % may be the effect or the level left
[9] = system: Syrian golden hamster; assay: Antidyslipidemic activity in high fructose and high-fat diet fed dyslipidemic Syrian golden hamster model assessed as reduction in LDL-cholesterol level at 10 mg/kg/day, po for 7 day, po; assay type: functional, Mesocricetus auratus; design: scale not given: the % may be the effect or the level left; summary of the method: as §3
[10] = system: Syrian golden hamster; assay: Antidyslipidemic activity in high fructose and high-fat diet fed dyslipidemic Syrian golden hamster model assessed as reduction in triglyceride level at 25 mg/kg/day for 7 days; assay type: functional, Mesocricetus auratus; design: scale not given: the % may be the effect or the level left
Summary of the method: (§4)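 HFD-fed Syrian golden hamsters, six per group, fed a high-fructose diet. Oral dosing in 1% gum acacia for 7 days. Sham group received vehicle. Plasma TG was measured and body weight tracked. Results given as % change versus HFD control.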

[11] = system: Mus musculus; assay: Antihyperglycemic activity in diabetic C57BL/KsJ db/db mouse model assessed as reduction in hyperglycemia at 25 mg/kg, po qd for 10 days; assay type: functional; design: scale not given: the % may be the effect or the level left
Summary of the method: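 db/db mice (C57BL/KsJ, 12−18 weeks, 40−50 g, glucose 200−350 mg/dL), housed at 23 ± 2.0 °C on a 12 h light cycle. Oral dosing daily for 10 days. Blood glucose checked each morning through day 9. Body weight recorded daily from day 1 to day 10. Mean % change versus vehicle, 5 mice per group; Student t test.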

[12] = system: Syrian golden hamster; assay: Antidyslipidemic activity in high fructose and high-fat diet fed dyslipidemic Syrian golden hamster model assessed as reduction in cholesterol level at 100 mg/kg/day, po for 7 days; assay type: functional, Mesocricetus auratus; design: scale not given: the % may be the effect or the level left; summary of the method: as §3
[13] = system: Syrian golden hamster; assay: Antidyslipidemic activity in high fructose and high-fat diet fed dyslipidemic Syrian golden hamster model assessed as increase in lipoprotein lipase level at 30 mg/kg/day, po for 7 day, po; assay type: functional, Mesocricetus auratus; summary of the method: as §3
[14] = system: Syrian golden hamster; assay: Antidyslipidemic activity in high fructose and high-fat diet fed dyslipidemic Syrian golden hamster model assessed as reduction in glycerol level at 30 mg/kg/day, po for 7 day, po; assay type: functional, Mesocricetus auratus; design: scale not given: the % may be the effect or the level left; summary of the method: as §3
[15] = system: Syrian golden hamster; assay: Reduction in body weight in high fructose and high-fat diet fed dyslipidemic Syrian golden hamster model at 100 mg/kg/day, po for 7 days; assay type: functional, Mesocricetus auratus; design: scale not given: the % may be the effect or the level left; summary of the method: as §4
[16] = system: Syrian golden hamster; assay: Reduction in body weight in high fructose and high-fat diet fed dyslipidemic Syrian golden hamster model at 30 mg/kg/day, po for 7 days; assay type: functional, Mesocricetus auratus; design: scale not given: the % may be the effect or the level left; summary of the method: as §4
[17] = system: Syrian golden hamster; assay: Antidyslipidemic activity in high fructose and high-fat diet fed dyslipidemic Syrian golden hamster model assessed as increase in lipoprotein lipase level at 100 mg/kg/day, po for 7 days; assay type: functional, Mesocricetus auratus; summary of the method: as §3
[18] = Elimination half life in Sprague-Dawley rat at 2.5 mg/kg, iv by LC-MS/MS method; assay type: ADME, organism-based; design: dose 2.5 mg/kg, route intravenous; conditions: in vivo, read-out: beta t1/2 (converted)
Summary of the method: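 Male Sprague−Dawley rats given a single 2.5 mg/kg iv dose; one formulation was DMF/PG/water (2:4:4), 0.2 μ filtered. Blood drawn from 0.08 to 48 h. Plasma assayed by LC-MS/MS with linear range 0.78−400 ng/mL.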

[19] = system: Syrian golden hamster; assay: Reduction in body weight in high fructose and high-fat diet fed dyslipidemic Syrian golden hamster model at 10 mg/kg/day, po for 7 days; assay type: functional, Mesocricetus auratus; design: scale not given: the % may be the effect or the level left; summary of the method: as §4
[20] = system: Syrian golden hamster; assay: Antidyslipidemic activity in high fructose and high-fat diet fed dyslipidemic Syrian golden hamster model assessed as reduction in cholesterol level at 25 mg/kg/day for 7 days; assay type: functional, Mesocricetus auratus; design: scale not given: the % may be the effect or the level left
[21] = system: Mus musculus; assay: Antihyperglycemic activity in diabetic C57BL/KsJ db/db mouse model assessed as improvement in glucose tolerance in hyperglycemia at 25 mg/kg, po qd for 10 days; assay type: functional
Summary of the method: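 Male/female C57BL/KsJ db/db mice, 12−18 weeks, 40−50 g, selected for glucose 200−350 mg/dL. Oral dosing daily for 10 days. OGTT on day 10 after an overnight fast: compound at −30 min, then 3 g/kg oral glucose at 0 min. Glucose read at 30, 60, 90 and 120 min. AUC taken versus vehicle, 5 mice per group.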

[22] = system: Syrian golden hamster; assay: Antidyslipidemic activity in high fructose and high-fat diet fed dyslipidemic Syrian golden hamster model assessed as reduction in triglyceride level at 10 mg/kg/day, po for 7 day, po; assay type: functional, Mesocricetus auratus; design: scale not given: the % may be the effect or the level left; summary of the method: as §3
[23] = system: Syrian golden hamster; assay: Antidyslipidemic activity in high fructose and high-fat diet fed dyslipidemic Syrian golden hamster model assessed as reduction in LDL-cholesterol level at 25 mg/kg/day for 7 days; assay type: functional, Mesocricetus auratus; design: scale not given: the % may be the effect or the level left; summary of the method: as §3
[24] = system: Mus musculus; assay: Antidyslipidemic activity in diabetic C57BL/KsJ db/db mouse model assessed as reduction in plasma cholesterol level at 25 mg/kg, po qd for 10 days; assay type: functional; design: scale not given: the % may be the effect or the level left; summary of the method: as §2
[25] = Cmax in Sprague-Dawley rat at 25 mg/kg, po by LC-MS/MS method; assay type: ADME, organism-based; design: dose 25 mg/kg, route oral; conditions: in vivo
Summary of the method: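 Male Sprague−Dawley rats given a single 25 mg/kg oral dose (aqueous 0.5% methyl cellulose suspension for one compound). Blood drawn from 0.08 to 48 h. LC-MS/MS, linear range 0.78−400 ng/mL.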

Which results are given for CC(C)(C)NC[C@H](O)COc1ccc2c(=O)cc(-c3cc(OCc4ccccc4)cc(OCc4ccccc4)c3)oc2c1?
Activity [1]: 22.1%; Activity [2]: 35.1%; Activity [3]: 27.4%; Activity [4]: 14.8%; Activity [5]: 53.4%; Activity [6]: 21%; Activity [7]: 68.4%; Activity [8]: 27.2%; Activity [9]: 21.1%; Activity [10]: 34.7%; Activity [11]: 55.4%; Activity [12]: 50.7%; Activity [13]: 31.2%; Activity [14]: 25.7%; Activity [15]: 12.5%; Activity [16]: 10.2%; Activity [17]: 69.7%; half-life [18]: 10.1 h; Activity [19]: 7.38%; Activity [20]: 24.4%; Activity [21]: 38.8%; Activity [22]: 21.2%; Activity [23]: 30.1%; Activity [24]: 30.7%; Cmax [25]: 70.3 ng/mL
